Values after ≈ are worked out from the molar mass of the structure shown.
Legend:
[1] = tested on: Human alphaherpesvirus 1; test: Concentration required to inhibit HSV-1 strain KOS cytopathic effect by 50% was measured by plaque reduction assay; assay type: functional; settings: for IC50: Human alphaherpesvirus 1, read-out: ID50 (the source's name)
Method in brief: (§1)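 Plaque reduction in confluent Vero monolayers infected with 30-40 PFU of HSV-1 KOS or HSV-2 186, with 1 h adsorption at 37 °C. Cells were then overlaid with maintenance medium containing 0.75% carboxymethylcellulose and a range of compound concentrations. After 2 days at 37 °C, cells were fixed and stained and plaques counted. ID50 is the concentration giving 50% plaque reduction.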

[2] = tested on: Vero; test: Cytotoxicity was evaluated by measuring the dose affecting 50% of mock-infected Vero monolayers; assay type: functional; settings: Chlorocebus sabaeus, read-out: ID50 (the source's name)
Method in brief: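 Mock-infected confluent Vero monolayers were incubated with compound for 48 h at 37 °C and examined microscopically. Gross changes in staining, cell number or morphology were scored. The value is the dose affecting 50% of the monolayer.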

[3] = tested on: Human alphaherpesvirus 2; test: Concentration required to inhibit HSV-2 strain 186 cytopathic effect by 50% was measured by plaque reduction assay; assay type: functional; settings: for IC50: Human alphaherpesvirus 2, read-out: ID50 (the source's name); method in brief: as §1
[4] = tested on: Human alphaherpesvirus 2; test: In vivo efficacy of compound against HSV-2 strain A133 in the mouse system model was measured at 0.025 dose(mg/kg), activity expressed as Survivors counted on day 21; 0/10; assay type: functional
Method in brief: (§2)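 Female albino mice (15-18 g) were challenged ip with 0.2 mL virus suspension at (5-15) × LD50. Starting 1 h later, they were dosed sc (0.2 mL, saline) twice daily for 4 days. Doses were the maximum tolerated dose and serial dilutions of it. Groups had 5-10 mice. Survivors were counted on day 21, and ED50 (mg/kg per dose) came from logit transformation (Litchfield–Wilcoxon).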

[5] = tested on: Human alphaherpesvirus 2; test: In vivo efficacy of compound against HSV-2 strain CT in the mouse system model was measured at 0.7 dose(mg/kg), activity expressed as Survivors counted on day 21; 2/10
[6] = tested on: Human alphaherpesvirus 2; test: In vivo efficacy of compound against HSV-2 strain CT in the mouse system model was measured at 1.6 dose(mg/kg), activity expressed as Survivors counted on day 21; 7/10
[7] = tested on: Human alphaherpesvirus 2; test: In vivo efficacy of compound against HSV-2 strain A133 in the mouse system model was measured at 6.25 dose(mg/kg), activity expressed as Survivors counted on day 21; […]; assay type: functional; method in brief: as §2
[8] = tested on: Human alphaherpesvirus 2; test: Compound was measured for the inhibition of HSV-2 strain A133 in the mouse system model at 0.7 dose(mg/kg); assay type: functional; method in brief: as §2
[9] = tested on: Human alphaherpesvirus 2; test: In vivo efficacy of compound against HSV-2 strain CT in the mouse system model was measured at 0.1 dose(mg/kg), activity expressed as Survivors counted on day 21; 2/10
[10] = tested on: Human alphaherpesvirus 1; test: In vivo efficacy of compound against HSV-1 strain A133 in the mouse system model was measured at 3.1 dose(mg/kg), activity expressed as Survivors counted on day 21; 10/10; assay type: functional; method in brief: as §2
[11] = tested on: Human alphaherpesvirus 1; test: Compound was measured for the inhibition of HSV-1 strain A133 in the mouse system model at 0.2 dose(mg/kg); assay type: functional; method in brief: as §2
[12] = tested on: Human alphaherpesvirus 1; test: In vivo efficacy of compound against HSV-1 strain A133 in the mouse system model was measured at 0.012 dose(mg/kg), activity expressed as Survivors counted on day 21; 1/10; assay type: functional; method in brief: as §2
[13] = tested on: Human alphaherpesvirus 1; test: In vivo efficacy of compound against HSV-1 strain A133 in the mouse system model was measured at 0.2 dose(mg/kg), activity expressed as Survivors counted on day 21; 4/10; assay type: functional; method in brief: as §2
[14] = tested on: Human alphaherpesvirus 1; test: In vivo efficacy of compound against HSV-1 strain A133 in the mouse system model was measured at 0.05 dose(mg/kg), activity expressed as Survivors counted on day 21; 1/10; assay type: functional; method in brief: as §2
[15] = tested on: Human alphaherpesvirus 1; test: In vivo efficacy of compound against HSV-1 strain A133 in the mouse system model was measured at 0.8 dose(mg/kg), activity expressed as Survivors counted on day 21; 10/10; assay type: functional; method in brief: as §2
[16] = tested on: Human alphaherpesvirus 1; test: In vivo efficacy of compound against HSV-1 strain A133 in the mouse system model was measured at 0.1 dose(mg/kg), activity expressed as Survivors counted on day 21; 0/5; assay type: functional; method in brief: as §2
[17] = tested on: Human alphaherpesvirus 2; test: In vivo efficacy of compound against HSV-2 strain A133 in the mouse system model was measured at 0.4 dose(mg/kg), activity expressed as Survivors counted on day 21; 0/5; assay type: functional; method in brief: as §2
[18] = tested on: Human alphaherpesvirus 1; test: In vivo efficacy of compound against HSV-1 strain A133 in the mouse system model was measured at 0.4 dose(mg/kg), activity expressed as Survivors counted on day 21; 2/5; assay type: functional; method in brief: as §2
[19] = tested on: Human alphaherpesvirus 1; test: In vivo efficacy of compound against HSV-1 strain A133 in the mouse system model was measured at 3.1 dose(mg/kg), activity expressed as Survivors counted on day 21; 4/5; assay type: functional; method in brief: as §2
[20] = tested on: Human alphaherpesvirus 1; test: In vivo efficacy of compound against HSV-1 strain A133 in the mouse system model was measured at 1.6 dose(mg/kg), activity expressed as Survivors counted on day 21; 2/5; assay type: functional; method in brief: as §2
[21] = tested on: Human alphaherpesvirus 2; test: In vivo efficacy of compound against HSV-2 strain A133 in the mouse system model was measured at 3.1 dose(mg/kg), activity expressed as Survivors counted on day 21; 4/5; assay type: functional; method in brief: as §2
[22] = tested on: Human alphaherpesvirus 2; test: In vivo efficacy of compound against HSV-1 strain A133 in the mouse system model was measured at 1.6 dose(mg/kg), activity expressed as Survivors counted on day 21; 4/5; assay type: functional; method in brief: as §2
[23] = tested on: Human alphaherpesvirus 2; test: Compound was measured for the inhibition of HSV-2 strain A133 in the mouse system model at 3.1 dose(mg/kg); assay type: functional; method in brief: as §2
[24] = tested on: Human alphaherpesvirus 2; test: In vivo efficacy of compound against HSV-2 strain A133 in the mouse system model was measured at 0.8 dose(mg/kg), activity expressed as Survivors counted on day 21; 2/5; assay type: functional; method in brief: as §2
[25] = tested on: Human alphaherpesvirus 1; test: Compound was measured for the inhibition of HSV-1 strain A133 in the mouse system model at 1.6 dose(mg/kg); assay type: functional; method in brief: as §2
[26] = tested on: Human alphaherpesvirus 2; test: In vivo efficacy of compound against HSV-2 strain A133 in the mouse system model was measured at 6.25 dose(mg/kg), activity expressed as Survivors counted on day 21; 5/5; assay type: functional; method in brief: as §2
[27] = tested on: Human alphaherpesvirus 1; test: In vivo efficacy of compound against HSV-1 strain A133 in the mouse system model was measured at 25 dose(mg/kg), activity expressed as Survivors counted on day 21; 2/5; assay type: functional; method in brief: as §2
[28] = tested on: Human alphaherpesvirus 2; test: In vivo efficacy of compound against HSV-2 strain A133 in the mouse system model was measured at 6.25 dose(mg/kg), activity expressed as Survivors counted on day 21; assay type: functional; method in brief: as §2
[29] = tested on: Human alphaherpesvirus 1; test: In vivo efficacy of compound against HSV-1 strain A133 in the mouse system model was measured at 6.25 dose(mg/kg), activity expressed as Survivors counted on day 21; 0/10; assay type: functional; method in brief: as §2
[30] = tested on: Human alphaherpesvirus 2; test: In vivo efficacy of compound against HSV-2 strain A133 in the mouse system model was measured at 50 dose(mg/kg), activity expressed as Survivors counted on day 21; 1/5; assay type: functional; method in brief: as §2
[31] = tested on: Human alphaherpesvirus 2; test: In vivo efficacy of compound against HSV-2 strain CT in the mouse system model was measured at 25 dose(mg/kg), activity expressed as Survivors counted on day 21; 2/10
[32] = tested on: Human alphaherpesvirus 2; test: In vivo efficacy of compound against HSV-2 strain CT in the mouse system model was measured at 25 dose(mg/kg), activity expressed as Survivors counted on day 21; 3/5
[33] = tested on: Human alphaherpesvirus 1; test: In vivo efficacy of compound against HSV-1 strain A133 in the mouse system model was measured at 100 dose(mg/kg), activity expressed as Survivors counted on day 21; 8/10; assay type: functional; method in brief: as §2
[34] = tested on: Human alphaherpesvirus 2; test: In vivo efficacy of compound against HSV-2 strain CT in the mouse system model was measured at 100 dose(mg/kg), activity expressed as Survivors counted on day 21; 7/10
[35] = tested on: Human alphaherpesvirus 1; test: Compound was measured for the inhibition of HSV-1 strain A133 in the mouse system model at 25 dose(mg/kg); assay type: functional; method in brief: as §2
[36] = tested on: Human alphaherpesvirus 2; test: Compound was measured for the inhibition of HSV-2 strain A133 in the mouse system model at 25 dose(mg/kg); assay type: functional; method in brief: as §2
[37] = tested on: Human alphaherpesvirus 1; test: In vivo efficacy of compound against HSV-1 strain A133 in the mouse system model was measured at 25 dose(mg/kg), activity expressed as Survivors counted on day 21; 1/10; assay type: functional; method in brief: as §2
[38] = tested on: Human alphaherpesvirus 1; test: In vivo efficacy of compound against HSV-1 strain A133 in the mouse system model was measured at 6.25 dose(mg/kg), activity expressed as Survivors counted on day 21; 0/5; assay type: functional; method in brief: as §2
[39] = tested on: Human alphaherpesvirus 1; test: In vivo efficacy of compound against HSV-1 strain A133 in the mouse system model was measured at 100 dose(mg/kg), activity expressed as Survivors counted on day 21; 3/5; assay type: functional; method in brief: as §2
[40] = tested on: Human alphaherpesvirus 2; test: In vivo efficacy of compound against HSV-2 strain CT in the mouse system model was measured at 100dose(mg/kg), activity expressed as Survivors counted on day 21; 2/5

Nc1nc2c(ncn2[C@@H]2C[C@H](CO)[C@@H](O)[C@H]2F)c(=O)[nH]1
IC50 [1]: 2.35 µg/mL (≈ 8.3 µM) | IC50 [2]: > 300 µg/mL | IC50 [3]: 70 µg/mL (≈ 247 µM)

Nc1nc2c(ncn2[C@@H]2C[C@H](CO)[C@@H](O)[C@@H]2F)c(=O)[nH]1
Survivors [4]: 0 | Survivors [5]: 2 | Survivors [6]: 7 | Survivors [7]: 9 | IC50 [1]: 0.006 µg/mL (≈ 0.0212 µM) | ED50 [8]: 0.8 mg/kg | Survivors [9]: 2 | Survivors [10]: 10 | ED50 [11]: 0.2 mg/kg | Survivors [12]: 1 | IC50 [2]: > 300 µg/mL | IC50 [3]: 0.05 µg/mL (≈ 0.177 µM) | Survivors [13]: 4 | Survivors [14]: 1 | Survivors [15]: 10

Nc1nc(O)c2ncn([C@@H]3C[C@H](CO)[C@@H](O)C3)c2n1
IC50 [1]: 0.06 µg/mL (≈ 0.226 µM) | IC50 [2]: 300 µg/mL (≈ 1130 µM) | IC50 [3]: 0.44 µg/mL (≈ 1.66 µM)

Nc1nc(O)c2ncn(C3CC(O)C(CO)C3F)c2n1 (single isomer, unassigned; (+))
Survivors [16]: 0 | Survivors [17]: 0 | Survivors [18]: 2 | ID50 [1]: 0.16 µg/mL (≈ 0.565 µM) | Survivors [19]: 4 | Survivors [20]: 2 | Survivors [21]: 4 | Survivors [22]: 4 | ED50 [23]: 1.1 mg/kg | Survivors [24]: 2 | IC50 [2]: > 300 µg/mL | ED50 [25]: 0.97 mg/kg | Survivors [26]: 5 | ID50 [3]: 0.77 µg/mL (≈ 2.72 µM)

Nc1nc(O)c2ncn(C3CC(O)C(CO)C3F)c2n1 (single isomer, unassigned; (-))
ID50 [1]: 15 µg/mL (≈ 53 µM) | ID50 [3]: 155 µg/mL (≈ 547 µM)

Nc1nc2c(ncn2COCCO)c(=O)[nH]1 [ACYCLOVIR]
Survivors [27]: 2 | Survivors [28]: 0 | Survivors [29]: 0 | Survivors [30]: 1 | Survivors [31]: 2 | Survivors [32]: 3 | IC50 [1]: 0.2 µg/mL (≈ 0.888 µM) | Survivors [33]: 8 | Survivors [34]: 7 | ED50 [35]: ~50 mg/kg | ED50 ([35]; Human alphaherpesvirus 1, read-out: ED50): 58 mg/kg | ED50 [36]: 58 mg/kg | Survivors [37]: 1 | IC50 [2]: > 300 µg/mL | Survivors [38]: 0 | Survivors [39]: 3 | IC50 [3]: 0.6 µg/mL (≈ 2.66 µM) | Survivors [40]: 2

Nc1nc(O)c2ncn([C@@H]3O[C@H](CO)[C@@H](O)[C@@H]3F)c2n1 [F-ARAG]
IC50 [1]: 5 µg/mL (≈ 17.5 µM) | IC50 [2]: > 100 µg/mL | IC50 [3]: 19 µg/mL (≈ 66.6 µM)
